Screens as filed in PubChem BioAssay.
Hits are enriched below; roughly 2.3% of the tested compounds scored in any of these assays.
FLuc stim CS: FLuc activators, initial screening, artefact control for FLuc-dependent activation tests, biochemical, ATPlite luminescence | 200,000 tested, under 10 active | Luciferin 4-monooxygenase (Photinus pyralis), P08659 | AID 1027, 2008 | activation factor at 10 µM | ATPlite luciferase biochemical, 10 min; 0 = ATP-free wells, 1 = DMSO control;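 active = luciferase activation factor, scaled between plate controls, of at least 2 with compound at 10 µM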
Target sequence (P08659 whole entry, looked up): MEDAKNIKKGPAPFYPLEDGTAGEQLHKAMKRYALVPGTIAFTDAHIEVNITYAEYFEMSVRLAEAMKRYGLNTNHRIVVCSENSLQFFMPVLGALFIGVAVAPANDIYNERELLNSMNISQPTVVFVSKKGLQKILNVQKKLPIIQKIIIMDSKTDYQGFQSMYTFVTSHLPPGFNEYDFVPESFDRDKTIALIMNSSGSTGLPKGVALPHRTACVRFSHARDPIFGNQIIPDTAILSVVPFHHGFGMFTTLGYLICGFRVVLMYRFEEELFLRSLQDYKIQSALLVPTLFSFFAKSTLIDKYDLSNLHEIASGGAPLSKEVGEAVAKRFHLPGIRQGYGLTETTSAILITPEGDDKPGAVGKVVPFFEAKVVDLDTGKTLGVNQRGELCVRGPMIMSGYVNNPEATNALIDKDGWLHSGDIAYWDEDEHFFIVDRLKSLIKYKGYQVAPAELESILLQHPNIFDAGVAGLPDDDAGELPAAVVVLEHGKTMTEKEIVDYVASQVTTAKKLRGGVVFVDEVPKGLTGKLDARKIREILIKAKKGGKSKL
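Material: luciferase plus luciferin reagent, cell-free. Medium: PBS buffer for ATP. Also added: ATP substrate, dispensed from a 10.24 µM working solution in PBS. Doses: test compounds dosed from 2 mM stocks in 100% DMSO. Incubation: 10 min post-reagent at room temperature. Technique: light output (luminescence). Read-out basis: luminescence gain marking luciferase activators.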
Diaphorase inh: diaphorase inhibitors and chemical oxidizers, primary screen, counter-screen for diaphorase-coupled primary assays, biochemical, uHTS, resorufin fluorescence; diaphorase resazurin-to-resorufin fluorescence, NADH, 16 min; bacterial (C. kluyveri) enzyme, not human; hit rate 0.69% among 190,000; inhibition, % at 20 µM;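 active = primary screen inhibition at 20 µM above a set limit, cut at about 50% in these data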
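material = Clostridium kluyveri diaphorase enzyme | amount = 0.14 U/mL diaphorase, enzyme working solution | schedule = incubation 16 min, room temperature | detection = fluorescence of resorufin formed from resazurin, Ex 544/Em 590 nm | benchmarks = positive control minus NADH, DMSO neutral control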
G6PDH counter: L. mesenteroides G6PDH inhibitors, counter-screen for G6PDH-coupled screening assays, biochemical, Leuconostoc mesenteroides enzyme; glucose-6-phosphate dehydrogenase [Leuconostoc mesenteroides]; Purified L. mesenteroides G6PDH, diaphorase/resazurin coupled fluorescence, 45 min; inhibition, % at 5 µM; hit rate 0.12% among 200,000; AID 1020, 2008; in the data active = inhibition above about 50%
Diaph act CS: compounds boosting diaphorase resazurin reduction – biochemical, uHTS, resorufin fluorescence, counter-screen for diaphorase-coupled primary assays, primary screen | Diaphorase/resazurin coupled assay, 16 min; active compounds read high; 1 = vehicle wells, 0 = NADH-free wells | activation factor at 20 µM | hit rate 0.005% among 190,000 | AID 1229, 2008;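 active = diaphorase activity raised at least twofold by the compound at 20 µM; inactive = activation factor below 2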
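Material: purified diaphorase enzyme from Clostridium kluyveri; Also added: 0.114 mM NADH and 0.1 mM resazurin, final amounts; Doses: single compound dose of 20 µM, 1% DMSO final; Times: 16 min enzyme reaction, ambient temperature; Detection: resorufin fluorescence, excitation 544 nm, emission 590 nm; Measure: increased resorufin signal from activators or reducing compounds.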
FLuc inh counter: firefly luciferase enzyme inhibitors, primary screen, artefact control for luciferase-based inhibitor screens, biochemical, luminescence, ATPLite; Luciferin 4-monooxygenase (Photinus pyralis), P08659; 10 min; inhibition, % at 10 µM; hit rate 1.5% among 200,000;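 active = inhibition above about 50% when tested at 10 µM, limit read from the data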
Hits are given with their value.

CCCCCCCCCCCCCCCCn1cc[n+](C)c1 was read as FLuc stim CS inactive, Diaphorase inh inactive, G6PDH counter inactive, Diaph act CS 3.2 and FLuc inh counter inactive.
Screening O=C(/C=C/c1cccc(F)c1)Nc1nccs1 returned FLuc stim CS inactive, Diaphorase inh inactive, G6PDH counter inactive, Diaph act CS inactive and FLuc inh counter inactive.
For CC(=O)NC1=C(N(C)C2CCS(=O)(=O)C2)C(=O)c2ccccc2C1=O (configuration not stated) the results were FLuc stim CS inactive, Diaphorase inh 62, G6PDH counter inactive, Diaph act CS inactive and FLuc inh counter inactive.
For Cc1ccc(CNS(=O)(=O)/C=C/c2ccc3c(c2)OCO3)cc1 the results were FLuc stim CS inactive, Diaphorase inh inactive, G6PDH counter inactive, Diaph act CS inactive and FLuc inh counter inactive.
`O=C(Nc1nc2ccc(S(=O)(=O)N3CCCC3)cc2s1)c1cccs1` gave FLuc stim CS inactive, Diaphorase inh inactive, G6PDH counter inactive, Diaph act CS inactive and FLuc inh counter inactive.
For Cc1cc(C(=O)C(C)Cl)c(C)n1Cc1ccco1 (configuration not stated) the results were FLuc stim CS inactive, Diaphorase inh inactive, G6PDH counter inactive, Diaph act CS inactive and FLuc inh counter inactive.
COc1ccc2nc(/N=C/c3c(C)[nH]n(-c4ccc(C)cc4)c3=O)sc2c1 was read as FLuc stim CS inactive, Diaphorase inh inactive, G6PDH counter inactive, Diaph act CS inactive and FLuc inh counter 59.0.
`O=C(Nc1ccc2c(c1)CCC2)c1cc2ccccc2o1` gave FLuc stim CS inactive, Diaphorase inh inactive, G6PDH counter inactive, Diaph act CS inactive and FLuc inh counter 54.
CCCC[n+]1ccn(C2=C([O-])c3ccccc3C(=O)/C2=N\S(=O)(=O)c2ccccc2)c1 was read as FLuc stim CS inactive, Diaphorase inh inactive, G6PDH counter 56, Diaph act CS inactive and FLuc inh counter inactive.
`Cc1ccc(CN2CCN(Cc3ccc(O)cc3)CC2CCO)o1` (configuration not stated) gave FLuc stim CS inactive, Diaphorase inh inactive, G6PDH counter inactive, Diaph act CS inactive and FLuc inh counter inactive.
`CC(C)c1ccc(/C=N/N2CCCCC2)cc1` gave FLuc stim CS inactive, Diaphorase inh inactive, G6PDH counter inactive, Diaph act CS inactive and FLuc inh counter 66.
CCOc1cc(C2CC(=O)N3CN(C4CCCCC4)CSC3=C2C#N)ccc1O (configuration not stated) was read as FLuc stim CS inactive, Diaphorase inh 58, G6PDH counter inactive, Diaph act CS inactive and FLuc inh counter inactive.
For O=C(NCc1ccccc1)c1ccc2nc(-c3ccco3)c(-c3ccco3)nc2c1 the results were FLuc stim CS inactive, Diaphorase inh inactive, G6PDH counter inactive, Diaph act CS inactive and FLuc inh counter inactive.
For O=C(NC(=S)Nc1nc2ccccc2s1)c1cccs1 the results were FLuc stim CS inactive, Diaphorase inh inactive, G6PDH counter inactive, Diaph act CS inactive and FLuc inh counter 90.
`Cc1cc(Br)ccc1SCC(=O)OCC(=O)Nc1ncc(C(F)(F)F)cc1Cl` gave FLuc stim CS inactive, Diaphorase inh inactive, G6PDH counter inactive, Diaph act CS inactive and FLuc inh counter inactive.
Screening Cc1ccc(/C=C/C(=O)Nc2ccccc2C(N)=O)cc1 returned FLuc stim CS inactive, Diaphorase inh inactive, G6PDH counter inactive, Diaph act CS inactive and FLuc inh counter 93.
For O=C(O)c1cccc(NC(=S)N/N=C/c2ccccc2OCc2cccc(Br)c2)c1 the results were FLuc stim CS inactive, Diaphorase inh 56.8, G6PDH counter inactive, Diaph act CS inactive and FLuc inh counter inactive.
Screening O=C(/C=C/Nc1cccc([N+](=O)[O-])c1)c1cccs1 returned FLuc stim CS inactive, Diaphorase inh inactive, G6PDH counter inactive, Diaph act CS inactive and FLuc inh counter 51.
For c1coc(-c2nc(-c3ccco3)c(-c3ccco3)nc2-c2ccco2)c1 the results were FLuc stim CS inactive, Diaphorase inh 94, G6PDH counter inactive, Diaph act CS inactive and FLuc inh counter inactive.
Screening CCC(=O)N(CC)C1=C(O)c2ccccc2C(=O)C1=O returned FLuc stim CS inactive, Diaphorase inh inactive, G6PDH counter 52, Diaph act CS inactive and FLuc inh counter inactive.
COc1cccc(-c2cc(C(=O)N3CCCCCC3)no2)c1 was read as FLuc stim CS inactive, Diaphorase inh inactive, G6PDH counter inactive, Diaph act CS inactive and FLuc inh counter 62.
For COc1cccc(OC)c1CN1CCCC(C(=O)c2ccccc2SC)C1 (configuration not stated) the results were FLuc stim CS inactive, Diaphorase inh inactive, G6PDH counter inactive, Diaph act CS inactive and FLuc inh counter inactive.
For S=C(Nc1ccc2nc(-c3ccccn3)c(-c3ccccn3)nc2c1)N1CCCCCC1 the results were FLuc stim CS inactive, Diaphorase inh inactive, G6PDH counter inactive, Diaph act CS inactive and FLuc inh counter inactive.
COC(=O)Cc1ccc(NC(=O)c2ccc(Br)o2)cc1 was read as FLuc stim CS inactive, Diaphorase inh inactive, G6PDH counter inactive, Diaph act CS inactive and FLuc inh counter inactive.
`CCCCC(=O)OCC(=O)Nc1ccc(C)c(F)c1` gave FLuc stim CS inactive, Diaphorase inh inactive, G6PDH counter inactive, Diaph act CS inactive and FLuc inh counter inactive.
`CNc1ncc(C(=O)c2ccc(F)cc2)s1` gave FLuc stim CS inactive, Diaphorase inh inactive, G6PDH counter inactive, Diaph act CS inactive and FLuc inh counter inactive.
`S=C(Nc1ccc2nc(-c3ccccn3)c(-c3ccccn3)nc2c1)N1CCCCC1` gave FLuc stim CS inactive, G6PDH counter 50.5 and FLuc inh counter inactive.
Cc1cc(NC(=O)c2cc(-c3ccc(C)c(C)c3)nc3ccccc23)no1 was read as FLuc stim CS inactive, Diaphorase inh inactive, G6PDH counter inactive, Diaph act CS inactive and FLuc inh counter inactive.
Cc1ccsc1/C=N/Nc1cccc(C(=O)O)c1 was read as FLuc stim CS inactive, Diaphorase inh inactive, G6PDH counter inactive, Diaph act CS inactive and FLuc inh counter 58.9.
